Data as given in ChEMBL document CHEMBL2417487, “Asteriscane-type sesquiterpenoids from the soft coral Sinularia capillosa” (J Nat Prod, 2013).
In brackets after ≈: the same amount, converted by molar mass.

How the values were obtained:
Amphibalanus amphitrite = assay: Antifouling activity against barnacle Balanus amphitrite Darwin; type: functional, organism-based
Procedure, shortened: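 Barnacle nauplii were reared to cyprids at 26−28 °C and fed Chaetoceros gracilis, reaching the cyprid stage within four days. Fresh cyprids were used for testing, and the value is reported as IC50.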

A549 = assay: Cytotoxicity against human A549 cells by MTT assay; type: functional, cell-based
BGC-823 = assay: Cytotoxicity against human BGC823 cells by MTT assay; type: functional, cell-based
SK-OV-3 = assay: Cytotoxicity against human SKOV3 cells by MTT assay; type: functional, cell-based
HepG2 = assay: Cytotoxicity against human HepG2 cells by MTT assay; type: functional, cell-based
HCT-8 = assay: Cytotoxicity against human HCT8 cells by MTT assay; type: functional, cell-based
[1] = Antiinflammatory activity in BALB/c mouse splenocytes assessed as inhibition of LPS-induced TNFalpha production at 10 uM after 24 hrs; type: functional; conditions: Splenocyte
Procedure, shortened: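 BALB/c mouse splenocyte suspensions were cultured in RPMI 1640 with 10% FBS. Compounds were dissolved in DMSO and given at 10 μM for 24 h, followed by LPS stimulation at 1 μg/mL. NK-007 at 100 nM served as positive control. TNF-α in culture supernatants was measured with cytometric bead array kits and reported as inhibitory rate.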

EC50 (Amphibalanus amphitrite) [µg/mL] | IC50 (Amphibalanus amphitrite) [µM] | SMILES | IC50 (A549) [µg/mL] | IC50 (BGC-823) [µg/mL] | IC50 (SK-OV-3) [µg/mL] | IC50 (HepG2) [µg/mL] | IC50 (HCT-8) [µg/mL] | inhibition at 10 µM [1] [%]
13.9 (≈ 58.8 µM) | – | CC(=O)CC/C=C(/C)C[C@@H]1CC(C)(C)CC1=O | – | – | – | – | – | –
– | – | CC1=C[C@]2(O)CC(C)(C)C[C@]23O[C@@]1(O)CC[C@H]3C | > 10 | > 10 | > 10 | > 10 | > 10 | –
– | – | CC1=C[C@@]23CC(C)(C)C[C@@]2(O)[C@H](C)CC[C@@H]1O3 | > 10 | > 10 | > 10 | > 10 | > 10 | –
– | – | CC1=CC2=CC(C)(C)C[C@@]23O[C@]1(O)CC[C@H]3C | > 10 | > 10 | > 10 | > 10 | > 10 | –
– | – | CC1(C)CC2=C[C@@](C)(O)[C@@]3(O)CC[C@@](C)(O)[C@]2(C1)O3 | > 10 | > 10 | > 10 | > 10 | > 10 | –
– | – | CC(=O)CC/C=C(/C)CC1=CC(C)(C)CC1=O | > 10 | > 10 | > 10 | > 10 | > 10 | –
– | – | C/C(=C/CC[C@H](C)O)CC1=CC(C)(C)CC1=O | > 10 | > 10 | > 10 | > 10 | > 10 | –
– | – | CC(=O)/C=C1/CC(C)(C)C[C@]12OC(=O)CC[C@H]2C | > 10 | > 10 | > 10 | > 10 | > 10 | –
– | – | CC(=O)C[C@@H]1CC(C)(C)C=C1[C@]1(C)CCC(=O)O1 | > 10 | > 10 | > 10 | > 10 | > 10 | –
– | 9.7 | C[C@@H]1CCC(=O)[C@](C)(O)/C=C2/CC(C)(C)C[C@@H]21 | > 10 | > 10 | > 10 | > 10 | > 10 | –
– | – | C/C1=C/C2=C(CC(C)(C)[C@@H]2O)[C@H](C)CC[C@@H]1O | > 10 | > 10 | > 10 | > 10 | > 10 | 16
– | – | C/C1=C/C2=C(CC(C)(C)[C@H]2O)[C@H](C)CC[C@@H]1O | > 10 | > 10 | > 10 | > 10 | > 10 | –
– | – | C/C1=C/C2=C(CC(C)(C)C2=O)[C@H](C)CC[C@@H]1O | > 10 | > 10 | > 10 | > 10 | > 10 | –
– | – | C/C1=C/[C@]23O[C@]2(CC(C)(C)C3=O)[C@H](C)CC[C@@H]1O | > 10 | > 10 | > 10 | > 10 | > 10 | –
– | – | C/C1=C/C2=C(CC(C)(C)C2=O)[C@H](C)CCC1=O | > 10 | > 10 | > 10 | > 10 | > 10 | –
– | – | C/C1=C/C2=CC(C)(C)C[C@@]2(OO)[C@H](C)CC[C@@H]1O | > 10 | > 10 | > 10 | > 10 | > 10 | –
– | – | C/C1=C/C2=CC(C)(C)C[C@]2(OO)[C@H](C)CC[C@@H]1O | > 10 | > 10 | > 10 | > 10 | > 10 | –
– | 54 | C[C@@H]1CC[C@]2(O)O[C@]13CC(C)(C)CC3=C[C@@]2(C)O | > 10 | > 10 | > 10 | > 10 | > 10 | 21
– | – | C[C@@H]1CC[C@]2(O)O[C@]13CC(C)(C)[C@H](O)C3=C[C@@]2(C)O | > 10 | > 10 | > 10 | > 10 | > 10 | –
– | 74 | CC(=O)CC/C=C(/C)C[C@H]1CC(C)(C)CC1=O [(-)-SINULARONE A] | – | – | – | – | – | 23
